Test results as given in ChEMBL document CHEMBL5346944, “Development of a 2,4-Diaminothiazole Series for the Treatment of Human African Trypanosomiasis Highlights the Importance of Static-Cidal Screening of Analogues” (J Med Chem, 2023).
Calls of active or inactive are those of the source. The rule behind the calls is not given here.

Columns and labels:
[1] = Metabolic stability in CD1 mouse liver microsomes assessed as intrinsic clearance by UPLC-MS/MS analysis; assay type: ADME
Outline: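 Compound at 0.5 μM incubated with female CD1 mouse liver microsomes (0.5 mg mL-1, 50 mM potassium phosphate pH 7.4). Reaction started with excess NADPH. Aliquots taken at 0, 3, 6, 9, 15, 30 min and quenched in acetonitrile with internal standard, then analysed by UPLC-MS/MS.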

[2] = Antiproliferative activity against human MRC5 cells in presence of 5% Co2 incubated for 69 hrs followed by resazurin addition further incubated for 4 hrs; assay type: toxicity, cell-based
[3] = Kinetic aqueous solubility of the compound in DMSO by laser nephelometry; assay type: physicochemical; conditions: read-out: Kinetic_solubility
[4] = Selectivity index, ratio of EC50 for human MRC-5 cells to EC50 for bloodstream-form Trypanosoma brucei; assay type: toxicity; conditions: read-out: Selectivity Index
Trypanosoma brucei [5] = assay: Antiparasitic activity against bloodstream-form Trypanosoma brucei in presence of 5% Co2 incubated for 69 hrs followed by resazurin addition further incubated for 4 hrs; assay type: functional, organism-based
[6] = Metabolic stability in human liver microsomes assessed as intrinsic clearance by UPLC-MS/MS analysis; assay type: ADME
Trypanosoma brucei [7] = assay: Antiparasitic activity against bloodstream-stage Trypanosoma brucei measured after 73 hrs by resazurin assay; assay type: functional, organism-based
[8] = Selectivity ratio of IC50 for inhibition of Trypanosoma brucei GSK3 to EC50 for antiparasitic activity against bloodstream-stage Trypanosoma brucei; assay type: toxicity
[9] = Free Cmax in NMRI mouse at 50 mg/kg, ip by UPLC-MS/MS analysis; assay type: ADME, organism-based; conditions: in vivo
[10] = Free Cmax in NMRI mouse at 100 mg/kg, ip by UPLC-MS/MS analysis; assay type: ADME, organism-based; conditions: in vivo
[11] = Free Cmax in Sprague-Dawley rat at 10 mg/kg, po by UPLC-MS/MS analysis; assay type: ADME, organism-based; conditions: in vivo
[12] = test system: Trypanosoma brucei brucei; assay: Antiparasitic activity against Trypanosoma brucei brucei S427 injected in NMRI mouse assessed as cure by measuring reduction in parasitemia at 100 mg/kg, for 4 days by stage I efficacy study; conditions: time 4.0 day
[13] = AUC in NMRI mouse at 50 mg/kg, ip by UPLC-MS/MS analysis; assay type: ADME, organism-based; parameters: dose 50 mg/kg, route ip; conditions: in vivo
[14] = Tmax in NMRI mouse at 50 mg/kg, ip by UPLC-MS/MS analysis; assay type: ADME, organism-based; conditions: in vivo
[15] = Cmax in NMRI mouse at 50 mg/kg, ip by UPLC-MS/MS analysis; assay type: ADME, organism-based; parameters: dose 50 mg/kg, route ip; conditions: in vivo
[16] = test system: Trypanosoma brucei brucei; assay: Antiparasitic activity against Trypanosoma brucei brucei S427 injected in Sprague-Dawley rat assessed as cure by measuring reduction in parasitemia at 100 mg/kg, po twice daily for 4 days by stage I efficacy study; assay type: functional, organism-based; conditions: time 4.0 day
[17] = Cmax in NMRI mouse at 100 mg/kg, ip by UPLC-MS/MS analysis; assay type: ADME, organism-based; parameters: dose 100 mg/kg, route ip; conditions: in vivo
[18] = AUC in Sprague-Dawley rat at 10 mg/kg, po by UPLC-MS/MS analysis; assay type: ADME, organism-based; parameters: dose 10 mg/kg, route po; conditions: in vivo
Outline: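 Oral gavage at 10 mg kg-1 free base in 10% DMSO/40% PEG400/50% water, 5 mL kg-1, to female NMRI mice (n = 3) or Sprague-Dawley rats. Blood drawn at 5, 15, 30 min and 1, 2, 4, 6, 8 h, mixed with two volumes of water, measured by UPLC-MS/MS. Parameters taken from the mean blood concentration–time curve.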

Row | Compound | CLH [1] [mL/min/g] | EC50 at 69 h [2] [µM] | further results
1 | Nc1nc(Nc2ccc(F)c(F)c2)sc1C(=O)CN1CCCC(F)(F)C1 | 33 |  | 
2 | CC(C)OCCC(=O)c1sc(Nc2ccc(F)c(F)c2)nc1N |  | 50 | 
3 | CC(OCC(=O)c1sc(Nc2ccc(C(F)(F)F)cc2)nc1N)C(F)(F)F (stereo unspecified) | 2.3 |  | solubility kinetic [3]: > 0.1 mg/mL
4 | Nc1nc(NC2CCCCC2)sc1C(=O)c1ccc(F)c(F)c1 | 12 |  | 
5 | COC(C)(C)CC(=O)c1sc(Nc2ccc(F)c(F)c2)nc1N | 6.1 | 50 | 
6 | O=C(c1cnc(NC2CCCCC2)s1)C1CCCCC1 | 15 |  | 
7 | CC(OCC(=O)c1sc(Nc2ccc(Cl)cc2)nc1N)C(F)(F)F (stereo unspecified) | 5.3 | 50 | solubility kinetic [3]: > 0.1 mg/mL
8 | CC(OCC(=O)c1sc(Nc2ccn(C)n2)nc1N)C(F)(F)F (stereo unspecified) | 10.8 |  | 
9 | Nc1nc(NC2CCCCC2)sc1C(=O)c1c(Cl)cccc1Cl | 4.1 |  | 
10 | Nc1nc(NC2CCCCC2)sc1C(=O)C1CCC1 | 21 |  | selectivity ratio [4]: 5
11 | Nc1nc(NC2CCCCC2)sc1C(=O)c1ccc(F)cc1F | 6.5 |  | 
12 | CC(C)C(=O)c1sc(NC2CCCCC2)nc1N | 0.5 |  | 
13 | CC(OCC(=O)c1sc(Nc2cccc(OC(F)F)c2)nc1N)C(F)(F)F (stereo unspecified) |  | 50 | selectivity ratio [4]: 2500; EC50 (Trypanosoma brucei [5]): 0.02 µM; solubility kinetic [3]: > 0.1 mg/mL
14 | Nc1nc(Nc2ccc(F)c(F)c2)sc1C(=O)CN1C[C@@H]2C[C@H]1CO2 | 4.1 | 50 | 
15 | Nc1nc(NC2CCCCC2)sc1C(=O)c1ccccc1C(F)(F)F | 14 |  | 
16 | Nc1nc(Nc2ccc(F)c(F)c2)sc1C(=O)COC1CC(F)(F)C1(F)F (stereo unspecified) | 5.2 |  | 
17 | Nc1nc(Nc2ccc(F)c(F)c2)sc1C(=O)CN1CCC(F)(F)CC1 | 9.3 |  | 
18 | CC(C)OCC(=O)c1sc(Nc2ccc(F)c(F)c2)nc1N | 9.3 | 50 | 
19 | Nc1nc(NC2CCCCC2)sc1C(=O)c1ccc(OC(F)F)cc1 | 2.9 |  | CLH [6]: 0.8 mL/min/g; selectivity ratio [4]: 267
20 | CC(C)CC(=O)c1sc(Nc2ccc(F)c(F)c2)nc1N | 5.9 |  | CLH [6]: 3.2 mL/min/g
21 | COc1ccc(Nc2nc(N)c(C(=O)COC(C)C(F)(F)F)s2)cn1 (stereo unspecified) | 9 | 50 | solubility kinetic [3]: > 0.1 mg/mL
22 | Nc1nc(Nc2ccccc2)sc1C(=O)c1ccc(F)cc1 | 7.3 |  | 
23 | Nc1nc(Nc2ccc(F)c(F)c2)sc1C(=O)COC1CCC1 | 9 | 50 | 
24 | Nc1nc(Nc2ccc(F)c(F)c2)sc1C(=O)CN1C[C@H]2CC[C@@H](C1)O2 | 8.8 | 50 | 
25 | COC(C)(C)C(=O)c1sc(NC2CCCCC2)nc1N | 3.8 |  | 

Row | Compound | CLH [1] [mL/min/g] | EC50 at 69 h [2] [µM] | further results
26 | Nc1nc(Nc2ccc(F)c(F)c2)sc1C(=O)CCN1CCOCC1 | 1.2 |  | 
27 | Nc1nc(Nc2ccc(F)c(F)c2)sc1C(=O)CN1CCCCC1 | 7.7 |  | 
28 | CC(OCC(=O)c1sc(Nc2ccc(F)c(F)c2)nc1N)C(F)(F)F (stereo unspecified) | 7.4 | 50 | 
29 | Nc1nc(NC2CCCCC2)sc1C(=O)C1CCCCC1 | 8.9 |  | 
30 | Nc1nc(NC2CCCC(O)C2)sc1C(=O)c1c(F)cccc1F (stereo unspecified) | 1.8 |  | 
31 | Nc1nc(NC2CCCCC2)sc1C(=O)c1ccncc1 | 4.1 |  | 
32 | Nc1nc(NC2CCCCC2)sc1C(=O)c1ccc(F)cc1 | 4.9 |  | 
33 | Nc1nc(Nc2ccccc2)sc1C(=O)c1ccccc1 | 12 |  | CLH [6]: < 0.5 mL/min/g
34 | CC1CCCN1CC(=O)c1sc(Nc2ccc(F)c(F)c2)nc1N (stereo unspecified) | 5.2 | 50 | 
35 | CC(C)CC(=O)c1sc(Nc2ccc(F)cc2)nc1N | 8 |  | 
36 | Nc1nc(Nc2ccc(F)c(F)c2)sc1C(=O)CN1CCCC1C(F)(F)F (stereo unspecified) | 26 |  | 
37 | CC(OCC(=O)c1sc(Nc2ccc3c(c2)OC(F)(F)O3)nc1N)C(F)(F)F (stereo unspecified) | 5 | 50 | solubility kinetic [3]: > 0.1 mg/mL
38 | CC(C)(C)C(=O)c1sc(NC2CCCCC2)nc1N | 2.5 |  | EC50 (Trypanosoma brucei [7]): 0.26 µM; Ratio IC50/EC50 [8]: 70
39 | CC(C)(O)CC(=O)c1sc(Nc2ccc(F)c(F)c2)nc1N | 2.2 |  | fCmax [9]: 2600 ng/mL; fCmax [10]: 5200 ng/mL; fCmax [11]: 195 ng/mL; Activity [12]: inactive; AUC [13]: 1900 µg·h/mL; Tmax [14]: 30 min; Cmax [15]: 18 µg/mL; Activity [16]: inactive; Cmax [17]: 36 µg/mL; CLH [6]: < 0.5 mL/min/g; AUC [18]: 470 µg·h/mL
40 | C[C@@H]1CN(CC(=O)c2sc(Nc3ccc(F)c(F)c3)nc2N)C[C@H](C)O1 | 8.1 | 50 | selectivity ratio [4]: 1000; EC50 (Trypanosoma brucei [5]): 0.05 µM
41 | CC(OCC(=O)c1sc(Nc2ccc(C(F)(F)F)nc2)nc1N)C(F)(F)F (stereo unspecified) |  | 50 | 
42 | Nc1nc(NC2CCCCC2)sc1C(=O)c1ccccc1F | 9.7 | 2 | 
43 | Nc1nc(Nc2ccc(F)c(F)c2)sc1C(=O)COC(CF)CF |  | 50 | 
44 | Nc1nc(Nc2ccc(F)c(F)c2)sc1C(=O)CN1CCCC1 | 2.1 |  | 
45 | Nc1nc(NC2CCCCC2)sc1C(=O)c1cc(F)cc(F)c1 | 3.6 |  | 
46 | CC(C)(C)OCC(=O)c1sc(Nc2ccc(F)c(F)c2)nc1N |  | 50 | 
47 | Nc1nc(Nc2ccc(F)c(F)c2)sc1C(=O)CN1CCOCC1 | 4.7 | 50 | selectivity ratio [4]: 2000
48 | CC(C)(C)CC(=O)c1sc(Nc2ccc(F)c(F)c2)nc1N | 4.6 |  | 
49 | CCOCC(=O)c1sc(Nc2ccc(F)c(F)c2)nc1N |  | 50 | 
50 | Nc1nc(NC2CCCCC2)sc1C(=O)c1ccc(C(F)(F)F)cc1 | 1.4 |  | 
